High-throughput results from PubChem BioAssay.
DSG3 Ab inh – inhibitors of pemphigus antibody binding to DSG3, primary screen, biochemical, bead-based, flow cytometry, scFv-GFP; Desmoglein-3 (Homo sapiens), P32926; DSG3-coupled beads, scFv-anti-DSG3-GFP binding; hits give low values; binding (percent of control), % at 10 µM; 310,000 compounds, 0.48% hits; AID 588358, 2011;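 active means binding more than 3 SD below its plate's average and above zero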;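 further: hits lower antibody fragment binding to DSG3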
T cell HTS – modulators of CD8 T cell-vesicle binding, primary screen, mouse 2C CD8+ T cells, flow cytometry; 2C CD8+ T cell-vesicle binding; hits give low values; response (vesicle binding), % at 7 µM; 330,000 compounds, 0.068% hits; AID 2052, 2009;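 active means response, share of CD8 T cells binding vesicles, and their 90th percentile fluorescence all below set limits, cut at about 80% in these data, passing the limit was not always enough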;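 further: values below 100% mean blocked vesicle binding to the CD8+ T cells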
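System: murine 2C transgenic CD8+ T lymphocytes; also added: QL9-loaded Drosophila micro-vesicles; times: binding 1.5 h at 37 °C; measured by: flow cytometry, PE anti-B7-1 (FL2) versus Alexa647 anti-CD8 (FL8), PFA-fixed; control set: Peptide-free naked vesicles (low) and QL9 vesicles with 0.7% DMSO vehicle (high)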
p-CIP stab down – p/CIP-EGFP fusion destabilizers, primary screen, fluorescence, F442A cells; 290,000 compounds, 0.01% hits; 16 h; decrease of EGFP signal, % at 10 µM; AID 1984, 2009; Q05BA5;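 active means EGFP signal decrease of at least 30% at 10 µM or well 3 SD below plate mean, unless failing retest; inactive means the rest, including hits failing retest or dose response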
CHT PAM – CHT positive allosteric modulators, primary screen, cell-based, membrane potential dye, choline EC20. B-score at 10 µM. AID 488977, 2010. High affinity choline transporter 1 (Homo sapiens), Q9GZV3. 310,000 compounds, 0.49% hits. CHT-expressing cells; hits give high values; LV-AA mutant CHT in HEK293 cells;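 active means initial fluorescence not abnormally high and integrated response B-score, plate-corrected, over 3 SD above library mean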
CHT inh – inhibitors of human choline transporter CHT; B-score at 10 µM; AID 488975, 2010; High affinity choline transporter 1 (Homo sapiens), Q9GZV3; CHT-expressing cells, membrane potential dye, choline response; hits give low values; 310,000 compounds, 0.86% hits;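 active means B-score over 3 SD under the library average, and starting fluorescence ratio not unusually high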;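 further: choline stimulus applied at its EC90 after an EC20 pre-addition; B-score computed on integrated fluorescence ratio after choline addition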
GPR7 antagonist – GPR7 receptor antagonists, primary screen, cell-based, fluorescence, single concentration. Neuropeptides B/W receptor type 1 (Homo sapiens), P48145. GPR7-expressing cells, fluorescence antagonist assay. inhibition, % at 4.4 µM. 290,000 compounds, 1.1% hits; in the data active means inhibition above about 16%, passing the limit was not always enough;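 further: cells stimulated with the agonist NPW; 0% = agonist with vehicle and 100% = vehicle without agonist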
CHT inh conf – CHT inhibitors, confirmation, cell-based, membrane potential dye, duplicate; shares compounds with CHT inh; CHT-expressing cells, choline membrane potential dye; LV-to-AA substituted CHT, HEK293 cells; CHT activity remaining % of control (hits give low values), % at 10 µM; 2,400 compounds, 70% hits; AID 493221, 2011;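 active means choline transporter activity left, mean of duplicates at 10 µM, below buffer-only control mean minus 3 SD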;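 further: depolarization triggered by choline at its EC90 following an EC20 pre-addition; 0% = hemicholinium-3 full block and 100% = buffer-only control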
HEK293 CHT ctr – membrane potential effects in parental HEK293, counter-screen for CHT inhibitor project, cell-based, membrane potential dye; membrane potential ratio readout (active if shifted either direction beyond buffer ±3SD; no single direction) at 10 µM; choline response; active = decrease or increase beyond buffer ±3SD; 2,400 compounds, 4% hits; shares compounds with CHT inh;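 further: parental cells lack the transporter so any hit is non-specific; ratio is peak minus trough fluorescence over baseline after EC90 choline challenge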
An asterisk follows results filed as active; i = inactive; . = no result shown. Sampled rows, rich in hits. Any-hit rate of the full collection: about 2.3%.

SMILES	DSG3 Ab inh	T cell HTS	p-CIP stab down	CHT PAM	CHT inh	GPR7 antagonist	CHT inh conf	HEK293 CHT ctr
Cc1ccc2c(CC(=O)Nc3ccc4nc(N5CCOCC5)sc4c3)coc2c1	100	.	.	.	.	.	.	.
CCOc1ccc(OCc2ccc(C(=O)N3CCCC3)o2)cc1	108	408	-7	i	-8.1*	-12	42%*	i
c1ccc(CN2CCC3CC2c2ccc(N4CCOCC4)cc23)cc1 (centres undefined)	102	.	.	.	.	.	.	.
CCOCCCn1c(=S)[nH]c2cc(C(=O)N3CCN(C4CCCCC4)CC3)ccc2c1=O	.	199	0	i	-5.1*	-12	57%*	i
O=C(c1ccc2ccccc2c1O)N1CCCCC1	97	.	.	.	.	.	.	.
O=C1C2C3C=CC(CC3)C2S(=O)(=O)C2C3C=CC(CC3)C12 (centres undefined)	105	.	.	.	.	.	.	.
CC(=O)Nc1ccc(Nc2cc(C)c3ccccc3n2)cc1	119	190	-4	i	-6.4*	-17	46%*	i
Cc1nc(SCc2nc3cc(Cl)c(F)cc3[nH]2)c2oc3ccccc3c2n1	102	327	.	.	.	.	.	.
CCCOc1ccc(Br)cc1CSC(=N)N	103	226	-9	i	-6.1*	54*	33%*	i
CC(=O)c1ccc2cc3c(cc2c1)OCO3	101	.	.	.	.	.	.	.
CCOc1cc(NC(=O)c2cccs2)c(OCC)cc1NC(=O)c1ccccn1	81	93	-4	i	i	-9	.	.
CC1(C)CC(=O)C=C(c2ccc(-c3cccc4c3sc3ccccc34)cc2)C1=O	100	.	.	.	.	.	.	.
Cc1ccc(C(=O)O)cc1N=Cc1cc(Br)cc(Br)c1O	96	504	-7	i	-6.2*	-8	59%*	i
CC(C)C(=O)N1CCCCCCN1C(=O)C(C)C	107	.	.	.	.	.	.	.
O=C(Cn1ncc2c3ccccc3n(Cc3ccccc3)c2c1=O)NCCN1CCOCC1	104	311	1	i	-15*	-8	6.6%*	i
COC1CC(=O)C2OC(c3ccccc3)OCC2O1 (centres undefined)	101	.	.	.	.	.	.	.
CCCOc1ccc(C(CC(=O)O)NC(=O)c2sc3ccccc3c2Cl)cc1 (centres undefined)	103	128	-17	i	-6.8*	-9	25%*	i
COc1ccc(C(=O)Nc2cccc(C(=O)Nc3cc(C)ccn3)c2)cc1	101	.	.	.	.	.	.	.
Cc1occc1C(=O)NNS(=O)(=O)c1ccc(Cl)cc1	78	103	2	i	-5.4*	-12	27%*	i
CCOc1ccccc1C(=O)NCC(=O)NNC(=O)c1cccs1	103	311	.	.	.	.	.	.
COc1ccc(-c2cc(=O)oc(-c3cccc(C)c3)n2)cc1	.	745	-6	i	-14*	5	i	i
COc1ccc(C(C)(C)C)cc1NC(=O)COC(=O)CSCc1c(C)noc1C	97	.	.	.	.	.	.	.
O=C(COC(=O)c1cnc(Cl)c(Cl)c1)NC1CCCC1	103	.	.	.	.	.	.	.
COc1ccc(NC(=O)NCCN2CCN(c3cc(OC)ccc3OC)CC2)cc1	115	243	-4	i	i	-7	.	.
